Assay results of several laboratories.
Sample: plasma

C=CC(=O)NC1CCN(c2ncc3ncnc(Nc4ccc(Oc5ccc6c(c5)ncn6C)c(C)c4)c3n2)CC1  Vd (male human; intravenous, 100 µg, single dose, healthy volunteers): 391 L
COc1ccc(F)cc1C(=O)NCc1ccc(-c2nn([C@@H](C)C(F)(F)F)c(N)c2C(N)=O)cc1  Vd (male human; intravenous, 22 µg): 0.54 L/kg
N#Cc1cccc(-c2ccc3ncc(-c4cc(F)cc(F)c4)c(N4CCC(N)CC4)c3c2)c1O  Vd (human; intravenous, 50 µg): 220 L
OC[C@H]1O[C@@H](c2cc(Cc3ccc(C4CC4)cc3)c(Cl)c3c2CCO3)[C@H](O)[C@@H](O)[C@@H]1O  Vd/F (human; oral, 0.3 mg, single dose, fed): 177 L
C=CC(=O)N1C[C@H](Nc2ncnc3[nH]ccc23)CC[C@@H]1C  Vd/F (human; oral, 30 mg): 183 L
CC(C)c1nc(N(C)S(C)(=O)=O)nc(-c2ccc(F)cc2)c1/C=C/[C@@H](O)C[C@@H](O)CC(=O)O  Vd/F (human; oral, 10 mg): 8020 L
C[C@@H](Oc1ccc(S(C)(=O)=O)cc1C(=O)N1C[C@@H]2C[C@]2(c2cc(C(F)(F)F)on2)C1)C(F)(F)F  Vd/F (human; oral, 10 mg, single dose, fed): 247 L
COc1ccc2c(c1)CN(C(=O)CCN1CCC(Cc3ccccc3)CC1)CC[S@@+]2[O-]  Vd (male human; intravenous, 0.4 mg/kg, healthy volunteers): 46.3 L
